Test results taken from ChEMBL document CHEMBL3046601, “Synthesis and herbicidal activity of N,N-diethyl-3-(arylselenonyl)-1H-1,2,4-triazole-1-carboxamide” (2006).

Columns and labels:
Type in all cases: functional
[1] = Herbicidal activity against semen euphorbiae assessed as inhibition of weed growth at 500 ug/mL measured 15 days post compound treatment by pot-culture method; settings: 360 h; read-out: GI
How it was run: (§1)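 Pot-culture assay on whole plants. Compounds were dissolved in toluene, diluted in water, and emulsified with a drop of Tween 80. Five parallel tests per compound, each compared with an untreated control, read as the ratio of growth inhibition. The 500 µg/mL level was the preliminary screen; the follow-up used 0.9375–15 µg/mL on cucumber, rice and semen euphorbiae.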

[2] = system: Cucumis sativus; assay: Herbicidal activity against Cucumis sativus jinyou 15 (cucumber) assessed as inhibition of weed growth at 500 ug/mL measured 15 days post compound treatment by pot-culture method; settings: jinyou 15, 360 h, read-out: GI; how it was run: as §1
[3] = system: Echinochloa crus-galli; assay: Herbicidal activity against semen euphorbiae assessed as inhibition of weed growth at 7.5 ug/mL measured 15 days post compound treatment by pot-culture method; settings: 360 h, read-out: GI; how it was run: as §1
[4] = system: Oryza sativa; assay: Toxicity against Oryza sativa xiuanyou 63 (rice) assessed as growth inhibition at 7.5 ug/mL measured 15 days post compound treatment by pot-culture method; settings: xiuanyou 63, 360 h, read-out: GI; how it was run: as §1
[5] = system: Cucumis sativus; assay: Herbicidal activity against Cucumis sativus jinyou 15 (cucumber) assessed as inhibition of weed growth at 3.75 ug/mL measured 15 days post compound treatment by pot-culture method; settings: jinyou 15, 360 h, read-out: GI; how it was run: as §1
[6] = system: Echinochloa crus-galli; assay: Herbicidal activity against semen euphorbiae assessed as inhibition of weed growth at 15 ug/mL measured 15 days post compound treatment by pot-culture method; settings: 360 h, read-out: GI; how it was run: as §1
[7] = system: Echinochloa crus-galli; assay: Herbicidal activity against semen euphorbiae assessed as inhibition of weed growth at 3.75 ug/mL measured 15 days post compound treatment by pot-culture method; settings: 360 h, read-out: GI; how it was run: as §1
[8] = system: Echinochloa crus-galli; assay: Herbicidal activity against semen euphorbiae assessed as inhibition of weed growth at 1.875 ug/mL measured 15 days post compound treatment by pot-culture method; settings: 360 h, read-out: GI; how it was run: as §1
[9] = system: Echinochloa crus-galli; assay: Herbicidal activity against semen euphorbiae assessed as inhibition of weed growth at 0.9375 ug/mL measured 15 days post compound treatment by pot-culture method; settings: 360 h, read-out: GI; how it was run: as §1
[10] = system: Oryza sativa; assay: Toxicity against Oryza sativa xiuanyou 63 (rice) assessed as growth inhibition at 15 ug/mL measured 15 days post compound treatment by pot-culture method; settings: xiuanyou 63, 360 h, read-out: GI; how it was run: as §1
[11] = system: Oryza sativa; assay: Toxicity against Oryza sativa xiuanyou 63 (rice) assessed as growth inhibition at 3.75 ug/mL measured 15 days post compound treatment by pot-culture method; settings: xiuanyou 63, 360 h, read-out: GI; how it was run: as §1
[12] = system: Oryza sativa; assay: Toxicity against Oryza sativa xiuanyou 63 (rice) assessed as growth inhibition at 0.9375 ug/mL measured 15 days post compound treatment by pot-culture method; settings: xiuanyou 63, 360 h, read-out: GI; how it was run: as §1
[13] = system: Oryza sativa; assay: Toxicity against Oryza sativa xiuanyou 63 (rice) assessed as growth inhibition at 1.875 ug/mL measured 15 days post compound treatment by pot-culture method; settings: xiuanyou 63, 360 h, read-out: GI; how it was run: as §1
[14] = system: Cucumis sativus; assay: Herbicidal activity against Cucumis sativus jinyou 15 (cucumber) assessed as inhibition of weed growth at […] measured 15 days post compound treatment by pot-culture method; settings: jinyou 15, 360 h, read-out: GI; how it was run: as §1

CCN(CC)C(=O)n1cnc([Se](=O)(=O)c2ccccc2)n1
inhibition of growth at 500 µg/mL [1]: 4.18%
inhibition of growth at 500 µg/mL [2]: 8.75%

CCN(CC)C(=O)n1cnc([Se](=O)(=O)c2ccc(F)c(F)c2)n1
inhibition of growth at 500 µg/mL [1]: 44.3%
inhibition of growth at 500 µg/mL [2]: 44%

CCN(CC)C(=O)n1cnc([Se](=O)(=O)c2cccc(C(F)(F)F)c2)n1
inhibition of growth at 500 µg/mL [1]: 25.2%
inhibition of growth at 500 µg/mL [2]: 18.5%

CCN(CC)C(=O)n1cnc([Se](=O)(=O)c2c(C)cccc2C)n1
inhibition of growth at 7.5 µg/mL [3]: 88.9%
inhibition of growth at 7.5 µg/mL [4]: 2.8%
inhibition of growth at 3.75 µg/mL [5]: 100%
inhibition of growth at 500 µg/mL [1]: 100%
inhibition of growth at 500 µg/mL [2]: 100%

CCN(CC)C(=O)n1cnc([Se](=O)(=O)c2ccc(Cl)cc2)n1
inhibition of growth at 500 µg/mL [1]: 17%
inhibition of growth at 500 µg/mL [2]: 18.6%

CCN(CC)C(=O)n1cnc([Se](=O)(=O)c2c(C)cc(C)cc2C)n1
inhibition of growth at 7.5 µg/mL [3]: 91.1%
inhibition of growth at 7.5 µg/mL [4]: 8.3%
inhibition of growth at 3.75 µg/mL [5]: 100%
inhibition of growth at 500 µg/mL [1]: 100%
inhibition of growth at 500 µg/mL [2]: 100%

CCN(CC)C(=O)n1cnc([Se](=O)(=O)c2ccc([N+](=O)[O-])cc2)n1
inhibition of growth at 500 µg/mL [1]: 46.4%
inhibition of growth at 500 µg/mL [2]: 26.9%

CCN(CC)C(=O)n1cnc([Se](=O)(=O)c2ccc(F)cc2F)n1
inhibition of growth at 500 µg/mL [1]: 53.9%
inhibition of growth at 500 µg/mL [2]: 33.9%

CCN(CC)C(=O)n1cnc([Se](=O)(=O)c2ccc(C(F)(F)F)c(Cl)c2)n1
inhibition of growth at 500 µg/mL [1]: 45.6%
inhibition of growth at 500 µg/mL [2]: 15.3%

CCN(CC)C(=O)n1cnc([Se](=O)(=O)c2ccc(F)c(Cl)c2)n1
inhibition of growth at 500 µg/mL [1]: 39.6%
inhibition of growth at 500 µg/mL [2]: 10.7%

CCN(CC)C(=O)n1cnc([Se](=O)(=O)c2ccc(OC)cc2)n1
inhibition of growth at 500 µg/mL [1]: 63.9%
inhibition of growth at 500 µg/mL [2]: 30.3%

CCN(CC)C(=O)n1cnc([Se](=O)(=O)c2ccc(C)cc2C)n1
inhibition of growth at 500 µg/mL [1]: 51%
inhibition of growth at 500 µg/mL [2]: 42%

CCN(CC)C(=O)n1cnc(S(=O)(=O)c2c(C)cc(C)cc2C)n1 [CAFENSTROLE]
inhibition of growth at 15 µg/mL [6]: 100%
inhibition of growth at 7.5 µg/mL [3]: 95.6%
inhibition of growth at 3.75 µg/mL [7]: 84.4%
inhibition of growth at 1.875 µg/mL [8]: 46.7%
inhibition of growth at 0.9375 µg/mL [9]: 17.8%
inhibition of growth at 15 µg/mL [10]: 100%
inhibition of growth at 3.75 µg/mL [11]: 47.2%
inhibition of growth at 7.5 µg/mL [4]: 72%
inhibition of growth at 0.9375 µg/mL [12]: 0%
inhibition of growth at 1.875 µg/mL [13]: 13.9%
inhibition of growth [14]: 100%
inhibition of growth at 500 µg/mL [1]: 100%
inhibition of growth at 500 µg/mL [2]: 100%
